# According to ChEMBL document CHEMBL1145471, “Small molecule regulators of autophagy identified by an image-based high-throughput screen” (Proc Natl Acad Sci U S A, 2007):
# Where a SMILES comes first, the peptide text is derived from it. [ ]: non-standard residue; d: D form. Nle = CCCC[C@H](N)C(=O)O
# Columns and labels:
# Format in all cases: functional
# [1] = system: H4; assay: Decrease in FYVE-RFP+ vesicle intensity per cell in human H4 cells after 2 hrs relative to control; design: concentration or dose not given beside the values
# Outline: (§1)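 H4 cells stably expressing FYVE-RFP (H4-FYVE), grown in DMEM with 10% FBS, penicillin/streptomycin and 2 mM L-glutamine at 37°C, 5% CO2, seeded in 96-well plates and exposed to compound. Fixed in 4% paraformaldehyde, nuclei stained with 3 μg/ml DAPI, FYVE-RFP+ vesicles quantified by high-throughput fluorescence microscopy against DMSO control. Triplicate wells, mean ± SD.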
# [2] = system: H4; assay: Increase in long-lived protein degradation in human H4 cells after 4 hrs relative to control; design: concentration or dose not given beside the values
# [3] = system: H4; assay: Increase in light chain 3-GFP+ autophagosome vesicle intensity per cell in human H4 cells at 4.5 uM after 24 hrs by high throughput fluorescence microscopy relative to control
# Outline: (§2)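 H4 cells stably expressing LC3-GFP were grown in DMEM with 10% FBS and 2 mM L-glutamine at 37°C, 5% CO2. They were exposed to each compound for 24 h, with DMSO as negative and rapamycin as positive control. Cells were then fixed in 4% paraformaldehyde and stained with 3 μg/ml DAPI. High-throughput fluorescence imaging scored LC3-GFP spot number, size and intensity, expressed relative to DMSO. Mean ± SD of triplicates; experiments repeated three times.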
# [4] = system: H4; assay: Increase in long-lived protein degradation in human H4 cells after 1 hr relative to control; design: concentration or dose not given beside the values
# [5] = system: H4; assay: Increase in light chain 3-GFP+ autophagosome vesicle number per cell in human H4 cells at 4.5 uM after 24 hrs by high throughput fluorescence microscopy relative to control; outline: as §2
# [6] = system: H4; assay: Induction of light chain 3-GFP level in human H4 cells at 4.5 uM after 24 hrs by high throughput fluorescence microscopy relative to control
# Outline: (§3)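 H4 cells stably expressing LC3-GFP, grown in DMEM with 10% FBS, penicillin/streptomycin and 2 mM L-glutamine at 37°C, 5% CO2. Cells were seeded in 96-well plates and exposed to library compounds at 3–12 μM for 24 h, then fixed in 4% paraformaldehyde and stained with 3 μg/ml DAPI. LC3-GFP spot number, size and intensity were measured by high-throughput fluorescence microscopy and expressed relative to DMSO. Triplicates, mean ± SD.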
# [7] = system: H4; assay: Decrease in FYVE-RFP+ vesicle intensity per cell in human H4 cells after 8 hrs relative to control; design: concentration or dose not given beside the values; outline: as §1
# [8] = system: H4; assay: Increase in long-lived protein degradation in human H4 cells after 2 hrs relative to control; design: concentration or dose not given beside the values
# [9] = system: H4; assay: Increase in light chain 3-GFP+ autophagosome vesicle area per cell in human H4 cells at 4.5 uM after 24 hrs by high throughput fluorescence microscopy relative to control
# Outline: (§4)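 H4 cells stably expressing LC3-GFP, seeded in 96-well plates and exposed to compound for 24 h; screening concentrations were 3–12 μM, with rapamycin 0.22 μM and bafilomycin A1 0.40 μM. Cells fixed in 4% paraformaldehyde and stained with 3 μg/ml DAPI. Number, size and intensity of LC3-GFP spots measured by high-throughput fluorescence microscopy and expressed as percent of DMSO-treated wells. Rapamycin was the positive control. Triplicate wells, mean ± SD; experiments repeated three times.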
# [10] = system: H4; assay: Decrease in FYVE-RFP+ vesicle intensity per cell in human H4 cells after 4 hrs relative to control; design: concentration or dose not given beside the values; outline: as §1
# [11] = system: H4; assay: Increase in long-lived protein degradation in human H4 cells after 24 hrs relative to control; design: concentration or dose not given beside the values
# [12] = system: H4; assay: Increase in light chain 3-GFP+ autophagosome vesicle number per cell in human H4 cells at 4.8 uM after 24 hrs by high throughput fluorescence microscopy relative to control
# Outline: (§5)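 H4 cells stably expressing LC3-GFP, kept in DMEM/10% FBS at 37°C, 5% CO2, were seeded in 96-well plates and exposed to compound for 24 h. Cells were then fixed in 4% paraformaldehyde and stained with 3 μg/ml DAPI. Automated fluorescence microscopy scored the number, size and intensity of LC3-GFP spots. Values are percent of DMSO wells, in triplicate, mean ± SD. Rapamycin served as positive control.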
# [13] = system: H4; assay: Induction of light chain 3-GFP level in human H4 cells at 4.8 uM after 24 hrs by high throughput fluorescence microscopy relative to control; outline: as §5
# [14] = system: H4; assay: Increase in light chain 3-GFP+ autophagosome vesicle area per cell in human H4 cells at 4.8 uM after 24 hrs by high throughput fluorescence microscopy relative to control
# Outline: (§6)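 H4 cells stably expressing LC3-GFP, seeded in 96-well plates and exposed to compound for 24 h; fixed in 4% paraformaldehyde, nuclei stained with 3 μg/ml DAPI. Automated fluorescence microscopy scored number, size and intensity of LC3-GFP spots; values expressed relative to DMSO-treated wells, rapamycin positive control. Triplicate wells, mean ± SD; experiments repeated three times.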
# [15] = system: H4; assay: Increase in light chain 3-GFP+ autophagosome vesicle intensity per cell in human H4 cells at 4.8 uM after 24 hrs by high throughput fluorescence microscopy relative to control; outline: as §6
# [16] = system: H4; assay: Induction of light chain 3-GFP level in human H4 cells at 6.1 uM after 24 hrs by high throughput fluorescence microscopy relative to control; outline: as §5
# [17] = system: H4; assay: Increase in light chain 3-GFP+ autophagosome vesicle intensity per cell in human H4 cells at 6.1 uM after 24 hrs by high throughput fluorescence microscopy relative to control; outline: as §6
# [18] = system: H4; assay: Increase in light chain 3-GFP+ autophagosome vesicle area per cell in human H4 cells at 3.8 uM after 24 hrs by high throughput fluorescence microscopy relative to control; outline: as §6
# [19] = system: H4; assay: Increase in light chain 3-GFP+ autophagosome vesicle number per cell in human H4 cells at 6.1 uM after 24 hrs by high throughput fluorescence microscopy relative to control; outline: as §5
# [20] = system: H4; assay: Increase in light chain 3-GFP+ autophagosome vesicle intensity per cell in human H4 cells at 4.3 uM after 24 hrs by high throughput fluorescence microscopy relative to control; outline: as §2
# [21] = system: H4; assay: Induction of light chain 3-GFP level in human H4 cells at 4.3 uM after 24 hrs by high throughput fluorescence microscopy relative to control; outline: as §3
# [22] = system: H4; assay: Increase in light chain 3-GFP+ autophagosome vesicle number per cell in human H4 cells at 4.3 uM after 24 hrs by high throughput fluorescence microscopy relative to control; outline: as §2
# [23] = system: H4; assay: Increase in light chain 3-GFP+ autophagosome vesicle area per cell in human H4 cells at 4.3 uM after 24 hrs by high throughput fluorescence microscopy relative to control; outline: as §4
# [24] = system: H4; assay: Increase in light chain 3-GFP+ autophagosome vesicle area per cell in human H4 cells at 6.5 uM after 24 hrs by high throughput fluorescence microscopy relative to control; outline: as §6
# [25] = system: H4; assay: Effect on FYVE-RFP+ vesicle intensity per cell in human H4 cells after 2 hrs relative to control; design: concentration or dose not given beside the values; outline: as §1
# [26] = system: H4; assay: Effect on FYVE-RFP+ vesicle intensity per cell in human H4 cells after 4 hrs relative to control; design: concentration or dose not given beside the values; outline: as §1
# [27] = system: H4; assay: Induction of light chain 3-GFP level in human H4 cells at 6.5 uM after 24 hrs by high throughput fluorescence microscopy relative to control; outline: as §5
# [28] = system: H4; assay: Increase in light chain 3-GFP+ autophagosome vesicle intensity per cell in human H4 cells at 6.5 uM after 24 hrs by high throughput fluorescence microscopy relative to control; outline: as §6
# [29] = system: H4; assay: Effect on FYVE-RFP+ vesicle intensity per cell in human H4 cells after 8 hrs relative to control; design: concentration or dose not given beside the values; outline: as §1
# [30] = system: H4; assay: Increase in light chain 3-GFP+ autophagosome vesicle number per cell in human H4 cells at 6.5 uM after 24 hrs by high throughput fluorescence microscopy relative to control; outline: as §5
# [31] = system: H4; assay: Increase in light chain 3-GFP+ autophagosome vesicle intensity per cell in human H4 cells at 7.3 uM after 24 hrs by high throughput fluorescence microscopy relative to control; outline: as §6
# [32] = system: H4; assay: Induction of light chain 3-GFP level in human H4 cells at 7.3 uM after 24 hrs by high throughput fluorescence microscopy relative to control; outline: as §5
# [33] = system: H4; assay: Increase in light chain 3-GFP+ autophagosome vesicle area per cell in human H4 cells at 7.3 uM after 24 hrs by high throughput fluorescence microscopy relative to control; outline: as §6
# [34] = system: H4; assay: Increase in light chain 3-GFP+ autophagosome vesicle number per cell in human H4 cells at 7.3 uM after 24 hrs by high throughput fluorescence microscopy relative to control; outline: as §5
structure (smiles),measurement,setting,value
COC1=C2C[C@@H](C)C[C@H](OC)[C@H](O)[C@@H](C)/C=C(\C)[C@H](OC(N)=O)[C@@H](OC)/C=C\C=C(/C)C(=O)NC(=CC1=O)C2=O [GELDANAMYCIN],Activity,[1],35.18%
same,Activity,[2],87.795%
same,Activity,[3],546.8%
same,Activity,[4],87.25%
same,Activity,[5],313.52%
same,Activity,[6],81.41%
same,Activity,[7],39.26%
same,Activity,[8],74.67%
same,Activity,[9],398.91%
same,Activity,[10],41.33%
same,Activity,[11],72.93%
CNc1ccc2oc(C[C@@H]3OC4(CC[C@@H]3C)O[C@H]([C@@H](C)C(=O)c3ccc[nH]3)[C@H](C)C[C@H]4C)nc2c1C(=O)O (stereo not given in full),Activity,[12],181.04%
same,Activity,[13],49.3%
same,Activity,[14],172.66%
same,Activity,[15],15083%
CN(C)CCCn1cc(C2=C(c3c[nH]c4ccccc34)C(=O)NC2=O)c2ccccc21 [GF-109203],Activity,[16],47.77%
same,Activity,[17],211.81%
same,Activity,[18],208.08%
same,Activity,[19],198.94%
COc1cc([C@@H]2c3cc4c(cc3[C@@H](O[C@@H]3O[C@@H]5CO[C@@H](C)O[C@H]5[C@H](O)[C@H]3O)[C@H]3COC(=O)[C@H]23)OCO4)cc(OC)c1O [ETOPOSIDE],Activity,[20],335.9%
same,Activity,[21],48.17%
same,Activity,[22],275.6%
same,Activity,[23],306.93%
CCCC[C@@H](C=O)NC(=O)[C@H](CC(C)C)NC(=O)[C@H](CC(C)C)NC(C)=O (Ac-Leu-Leu-[Nle]-aldehyde),Activity,[24],362.79%
same,Activity,[2],91.35%
same,Activity,[4],124.56%
same,Activity,[25],72.86%
same,Activity,[26],84.85%
same,Activity,[27],96.31%
same,Activity,[28],495.29%
same,Activity,[8],104.95%
same,Activity,[29],88.42%
same,Activity,[11],95.45%
same,Activity,[30],277.88%
COc1ccc2c(c[n+](C)c3c4cc5c(cc4ccc23)OCO5)c1OC.[Cl-] [CHELERYTHRINE CHLORIDE],Activity,[24],229.91%
same,Activity,[1],30.83%
same,Activity,[2],108.72%
same,Activity,[4],101.43%
same,Activity,[7],33.84%
same,Activity,[27],110.26%
same,Activity,[28],213.88%
same,Activity,[8],100.4%
same,Activity,[10],22.01%
same,Activity,[11],106.48%
same,Activity,[30],195.46%
CCOC(=O)[C@H]1O[C@@H]1C(=O)N[C@@H](CC(C)C)C(=O)NCCC(C)C [ALOXISTATIN],Activity,[1],48.31%
same,Activity,[2],79.98%
same,Activity,[31],244.88%
same,Activity,[32],119.19%
same,Activity,[4],84.82%
same,Activity,[33],195.1%
same,Activity,[7],39.61%
same,Activity,[8],76.35%
same,Activity,[10],53.97%
same,Activity,[34],169.98%
same,Activity,[11],91.33%
Cn1cc(C2=C(c3cn(CCCSC(=N)N)c4ccccc34)C(=O)NC2=O)c2ccccc21 [BISINDOLYLMALEIMIDE IX],Activity,[3],240.67%
same,Activity,[5],190.07%
same,Activity,[6],50.58%
same,Activity,[9],190.1%
C=CCNC1=C2C[C@@H](C)C[C@H](OC)[C@H](O)[C@@H](C)/C=C(\C)[C@H](OC(N)=O)[C@@H](OC)/C=C\C=C(/C)C(=O)NC(=CC1=O)C2=O [TANESPIMYCIN],Activity,[20],385.49%
same,Activity,[21],66.89%
same,Activity,[22],293.36%
same,Activity,[23],364.98%
CC(C)(c1ccc(OCC2CO2)cc1)c1ccc(OCC2CO2)cc1 (stereo not given),Activity,[1],44.65%
same,Activity,[2],95.85%
same,Activity,[31],182.11%
same,Activity,[32],132.48%
same,Activity,[4],96.5%
same,Activity,[33],175.52%
same,Activity,[7],58.53%
same,Activity,[8],84.65%
same,Activity,[10],53.06%
same,Activity,[34],156.58%
same,Activity,[11],91.78%
